# Assay outcomes from PubChem BioAssay.
# m5-HT2A agonist = agonists of mouse serotonin 5-HT2A receptor (HTR2A); P35363; 360,000 compounds, 0.66% hits; AID 624169; CHO-K1 mHTR2A beta-arrestin complementation, luminescence; percent of 30 µM serotonin response; activation, % at 7.6 µM;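 active = activation above a run cutoff, the mean activation of all tested compounds plus 3 SD, cut at about 14% in these data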
# FXN GAA850 act = frataxin GAA850 promoter activation; HEK293 lucGAA850 FXN promoter luciferase reporter, 24 h; percent of 10 µM SAHA response; activation, % at 6 µM; 360,000 compounds, 0.56% hits; AID 540364;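 active = activation above the average of all compounds screened plus 3 SD, cutoff fixed separately per campaign, cut at about 7.5% in these data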
# MC4R ag barr = activates human MC4R beta-arrestin recruitment. P32245. U2OS MC4R beta-arrestin complementation, luminescence; percent of melanotan II response, DMSO zero. activation, % at 8.9 µM. 360,000 compounds, 0.98% hits;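 active = activation above a per-plate cutoff, the mean activation of sample wells on that plate plus 3 SD, cut at about 8% in these data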
# AHR activator = activators of human aryl hydrocarbon receptor. P35869. AHR-responsive luciferase reporter cells, luminescence. activation, % at 5 µM. 320,000 compounds, 2.5% hits; in the data active = activation above about 47%
# Target sequence (P35869 whole entry, looked up): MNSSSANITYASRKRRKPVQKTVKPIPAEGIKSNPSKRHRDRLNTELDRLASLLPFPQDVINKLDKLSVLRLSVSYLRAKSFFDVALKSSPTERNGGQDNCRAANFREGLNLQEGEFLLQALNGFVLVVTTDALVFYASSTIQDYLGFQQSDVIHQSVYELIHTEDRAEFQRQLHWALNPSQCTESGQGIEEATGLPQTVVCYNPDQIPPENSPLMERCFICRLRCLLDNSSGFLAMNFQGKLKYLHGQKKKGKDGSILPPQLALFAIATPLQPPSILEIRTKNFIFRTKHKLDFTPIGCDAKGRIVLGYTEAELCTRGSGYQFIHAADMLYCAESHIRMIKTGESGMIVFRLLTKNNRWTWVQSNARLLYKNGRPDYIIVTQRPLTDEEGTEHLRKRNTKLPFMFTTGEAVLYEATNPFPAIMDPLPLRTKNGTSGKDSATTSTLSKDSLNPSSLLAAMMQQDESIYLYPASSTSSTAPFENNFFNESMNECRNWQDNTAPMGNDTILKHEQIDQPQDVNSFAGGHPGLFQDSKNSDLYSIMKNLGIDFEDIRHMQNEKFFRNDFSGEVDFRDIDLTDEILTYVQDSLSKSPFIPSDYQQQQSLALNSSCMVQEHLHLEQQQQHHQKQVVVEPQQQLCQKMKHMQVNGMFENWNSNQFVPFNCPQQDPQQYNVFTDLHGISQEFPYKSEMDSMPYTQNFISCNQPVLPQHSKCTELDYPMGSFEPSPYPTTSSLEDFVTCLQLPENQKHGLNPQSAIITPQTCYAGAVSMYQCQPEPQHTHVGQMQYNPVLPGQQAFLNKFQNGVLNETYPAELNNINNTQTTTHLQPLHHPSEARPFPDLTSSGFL
# MC4R antag cAMP = blocks human MC4R cAMP signaling. MC4R-expressing cells, MTII-stimulated cAMP, LANCE TR-FRET. AID 540295. P32245. inhibition, % at 6.5 µM. 360,000 compounds, 0.48% hits;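 active = inhibition above its plate's cutoff, the mean of tested wells on that plate plus 3 SD, cut at about 29% in these data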
#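 system = U2OS cells with stable human MC4R expression | also added = Melanotan II challenge after compound preincubation | dosing = one concentration, 6.5 µM nominal | incubation = compound 30 min, challenge 1 h, detection 1 h | measured by = TR-FRET with Eu-cAMP and labeled anti-cAMP, 671 nm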
# U2OS cAMP counter = U2OS forskolin cAMP inhibition counter-screen; shares compounds with MC4R antag cAMP; parental U2OS, LANCE TR-FRET; 1,600 compounds, 26% hits; inhibition, % at 6.5 µM; AID 602193;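 active = mean inhibition over triplicates above the low-control well mean plus 3 SD, set per campaign, cut at about 13% in these data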;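 note: signal is single emission at 671 nm which falls as cellular cAMP rises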
# MC4R antag conf = human MC4R cAMP antagonism confirmation; shares compounds with MC4R antag cAMP; MC4R-expressing cells, MTII-stimulated cAMP, TR-FRET; inhibition, % at 6.5 µM; 1,600 compounds, 27% hits; in the data active = inhibition above about 29%
# MC4R barr ag = human MC4R beta-arrestin agonism confirmation. activation, % at 8.9 µM. shares compounds with MC4R ag barr. U2OS MC4R beta-arrestin recruitment, luminescence; scaled DMSO 0%, Melanotan II 100%. AID 602192. 2,400 compounds, 31% hits;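 active = mean activation across replicates above the hit cutoff set in the earlier primary screen, cut at about 8% in these data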
# MOR-DOR barr ag = activates mu-delta opioid heterodimer, MC4R agonist counter-screen | 2,400 compounds, 5.8% hits | activation, % at 9.2 µM | AID 602194 | shares compounds with MC4R ag barr | U2OS PathHunter beta-arrestin, beta-gal luminescence; percent of deltorphin B response, DMSO zero;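 active = mean activation across replicates exceeds the hit threshold derived in the earlier primary screen, cut at about 18% in these data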
# A number is an active result; i = inactive; nt = not tested or not shown. In the library only some 4.7% were active in any assay of this set; here they are far more common.
SMILES,m5-HT2A agonist,FXN GAA850 act,MC4R ag barr,AHR activator,MC4R antag cAMP,U2OS cAMP counter,MC4R antag conf,others
CCOC(=O)C1=CCN(S(=O)(=O)c2ccccc2Cl)C1c1cccc(Br)c1 (stereo not given),i,nt,nt,nt,nt,nt,nt,
COc1ccccc1C(=O)Nc1ccc(NC(=O)c2ccco2)cn1,i,i,i,i,i,nt,nt,
COC(=O)[C@]12CCCCC=C1N(Cc1ccccc1)C(=O)[C@H](CC(=O)N1CCC(c3ccccc3)CC1)C2,i,nt,nt,nt,nt,nt,nt,
C[C@@H]1CN([C@H](C)CO)C(=O)c2cc(Br)cnc2O[C@@H]1CN(C)Cc1ccc(-c2ccccc2)cc1,i,i,i,nt,i,nt,nt,
CCCCN(C(=O)NC(=O)Nc1cc(C)ccc1C)S(C)(=O)=O,i,i,i,i,i,nt,nt,
CCOc1ccc(NS(=O)(=O)c2ccc(C(=O)NCC(c3ccc(OC)cc3)N3CCOCC3)cc2)cc1 (stereo not given),i,i,i,i,i,nt,nt,
CCCN(CCC)S(=O)(=O)c1ccc(Cl)c([N+](=O)[O-])c1,i,i,i,i,41,31,50,
O=S(=O)(Nc1cccc2cccnc12)c1ccccc1,i,i,i,i,i,nt,nt,
CCCCCCCCCC[N+](C)(C)CC/C=C1/c2ccccc2Sc2ccc(Cl)cc21,i,i,17,i,41,i,40,MC4R barr ag=18;MOR-DOR barr ag=26
COc1ccc(C(CNC(=O)c2cccc(S(=O)(=O)N3CCCCC3)c2)N2CCCC2)cc1 (stereo not given),i,i,i,i,i,nt,nt,
CC(=O)OC[C@]12CC[C@H]3[C@@](C)(CC[C@H]4C(C)(C)CCC[C@]34C)[C@@H]1CC(C1=CC(=O)OC1O)O2 (stereo not given in full),i,i,91,nt,52,i,35,MC4R barr ag=26;MOR-DOR barr ag=82
COc1nc(C)ccc1-c1noc(-c2ccccn2)n1,i,i,i,i,i,nt,nt,
Cc1nnc(-c2cccc(Br)c2)c2cn(-c3cccc(Br)c3)nc12,i,i,13,i,33,i,29,MC4R barr ag=i;MOR-DOR barr ag=i
O=C(Nc1ccc2nc(SCc3ccc(Cl)cc3)sc2c1)c1ccccc1C(=O)N1CCOCC1,i,i,10.0,i,64,30,66,MC4R barr ag=24;MOR-DOR barr ag=i
CCCCCCCCCCC[N+](C)(C)CC/C=C1/c2ccccc2Sc2ccc(Cl)cc21,i,i,21,i,36,i,30,MC4R barr ag=25;MOR-DOR barr ag=19
CC1(C(=O)NCc2cccs2)Cc2c(-c3ccc4c(c3)OCO4)ccnc2O1 (stereo not given),i,i,i,nt,i,nt,nt,
Cc1csc2c(N3CCC(C(=O)O)CC3)ncnc12,i,i,i,i,i,nt,nt,
Cc1ccc(S(=O)(=O)NCC(=O)OCC(=O)NCc2ccc(F)cc2)cc1,i,i,i,i,34,18,i,
O=C(O)CNS(=O)(=O)c1ccc(C2CCCCC2)cc1,i,i,i,i,32,i,i,
CN(C(=O)COC(=O)c1cncc(Br)c1)C1CCS(=O)(=O)C1 (stereo not given),i,i,i,i,i,nt,nt,
CSc1ccc(OC2CCCCC2NS(=O)(=O)c2ccc(Cl)cc2)cc1 (stereo not given),i,i,i,i,30.7,i,i,
Cc1ccccc1/C=N/NC(=O)c1cccnc1,i,i,i,i,i,nt,nt,
COc1ccc(C(=O)c2sc(Nc3ccccc3)nc2N)cc1,i,i,i,nt,i,nt,nt,
COc1ccc(-c2nc(S(=O)(=O)c3ccccc3)c(NCCCN3CCOCC3)o2)cc1,i,i,i,i,i,nt,nt,
CC(=O)CC1(O)C(=O)N(CN2CCN(c3ccccc3)CC2)c2ccccc21 (stereo not given),i,i,i,i,i,nt,nt,
SMILES,m5-HT2A agonist,FXN GAA850 act,MC4R ag barr,AHR activator,MC4R antag cAMP,U2OS cAMP counter,MC4R antag conf,others
O=C(/C=C/c1ccc2c(c1)OCO2)N1CCN(c2ccc(Cl)cc2)CC1,i,i,13,i,29,i,i,MC4R barr ag=i;MOR-DOR barr ag=i
COc1ccccc1N(C)S(=O)(=O)c1ccc(C(=O)OCC(=O)c2c[nH]c3ccccc23)cc1,i,i,i,i,39,i,i,
CCc1nnc(NS(=O)(=O)c2ccc(NC(=S)NC(=O)/C=C/c3ccc(C(C)C)cc3)cc2)s1,i,i,24,i,29,i,i,MC4R barr ag=i;MOR-DOR barr ag=i
COc1c(Cl)cnn(-c2ccc(C)cc2)c1=O,i,i,i,i,34.1,i,i,
COc1ccc(N(C(=O)CNC(=O)c2ccco2)C(C(=O)NCC2CCCO2)c2ccccc2)cc1 (stereo not given),i,i,i,i,i,nt,nt,
CCOC(=O)c1cnc(-n2[nH]c(C)cc2=O)[nH]c1=O,i,i,i,i,30,i,i,
CC1CN(Cc2ccco2)C(=S)NC1=O (stereo not given),i,i,i,nt,i,nt,nt,
COc1ccc(N(C(=O)CCl)C(C(=O)NCCc2ccccc2)c2cccs2)cc1Cl (stereo not given),i,i,21,i,34,i,37,
O=C(Nc1ccccc1-c1nc2ccccc2[nH]1)c1ccc(N2C(=O)CCC2=O)cc1,i,i,10,49,35,i,i,MC4R barr ag=i;MOR-DOR barr ag=i
C/C=C/c1ccc(OCCCCOc2ccccc2C(C)=O)c(OC)c1,i,i,i,i,i,nt,nt,
O=C(NC1CCCCC1)c1cccc2c(-c3ccc(F)c(F)c3)coc12,i,i,i,nt,i,nt,nt,
O=C(CN1C(=O)c2cccc([N+](=O)[O-])c2C1=O)N1CCN(c2ccc(F)cc2)CC1,i,i,i,i,34,27,43,
O=C(CCC1CCCN(C(=O)c2ccc3[nH]ccc3c2)C1)N1CCN(c2ccccn2)CC1 (stereo not given),i,i,i,i,i,nt,nt,
C/C(=N\NC(=O)c1ccccc1Cl)c1ccccn1,i,i,i,i,29,29,i,
O=C(NC1CCC(O)CC1)c1ccc(-c2ccc(Cl)cc2)o1 (stereo not given),i,i,i,i,i,nt,nt,
Cc1cccc(Cn2ncc(Cl)c(Cl)c2=O)c1,i,i,i,i,37,32,50,
Cc1cc(Sc2nc(N)ncc2[N+](=O)[O-])ncn1,i,i,i,i,40,20,35,
O=C(CN(c1cccc(C(F)(F)F)c1)S(=O)(=O)c1ccc(Cl)c([N+](=O)[O-])c1)NCc1ccc(F)cc1,i,i,i,i,29,18,57,
COc1ccc(/C=N/n2cnnc2SCCO)cc1OC,i,i,i,i,i,nt,nt,
